# Experimental data published in ChEMBL document CHEMBL4266033, “Neolymphostin A Is a Covalent Phosphoinositide 3-Kinase (PI3K)/Mammalian Target of Rapamycin (mTOR) Dual Inhibitor That Employs an Unusual Electrophilic Vinylogous Ester” (J Med Chem, 2018).
# Calls of active or inactive are those of the source. The rule behind the calls is not given here.
# How the values were obtained:
# HeLa [1] = experiment: Inhibition of PI3K in human HeLa cells assessed as reduction in EGF-stimulated AKT phosphorylation at S473 at 1 to 100 nM preincubated for 10 mins followed by EGF stimulation measured after 5 mins by Western blot analysis; assay type: cell-based
# In short: (§1)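 HeLa cells were serum-starved overnight, pretreated with compound for 10 min, then stimulated with 10 ng mL-1 EGF for 5 min. Lysis was in boiling SDS sample buffer, with protein quantified at 660 nm. Equal protein was resolved by SDS-PAGE and Western blotted for pEGFR Tyr1068, pAKT Ser473/Thr308, and pERK1/2 Thr202/Tyr204 with total proteins and GAPDH, detected by ECL.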
# HeLa [2] = experiment: Inhibition of PI3K in human HeLa cells assessed as reduction in EGF-stimulated AKT phosphorylation at T308 at 1 to 100 nM preincubated for 10 mins followed by EGF stimulation measured after 5 mins by Western blot analysis; assay type: cell-based; in short: as §1
# [3] = Electrophilicity towards N-alpha-acetyl lysine in 100 mM pH 8.1 phosphate buffer assessed as (S)-2-acetamido-6-(3-oxo-3-(pyridin-2-yl)prop-1-enylamino)hexanoic acid formation using 10 fold excess N-alpha-acetyl lysine at 25 degC by NMR spectrscopy; assay type: physicochemical
# In short: (§2)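 NMR kinetics of the model electrophile with and without Nα-acetyl lysine, set up as in the glutathione protocol. Phosphate-buffered D2O (100 mM) was at pH 8.1. Electrophile diluted from a 200 mM DMSO-d6 stock; lysine solution freshly prepared in the same buffer.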
# [4] = Electrophilicity towards N-alpha-acetyl lysine in 100 mM pH 8.1 phosphate buffer assessed as 3-hydroxy-1-(pyridin-2-yl)prop-2-en-1-one formation using 10 fold excess N-alpha-acetyl lysine at 25 degC by NMR spectrscopy; assay type: physicochemical; in short: as §2
# [5] = Glutathione reactivity assessed as formation of (2S)-2-amino-5-((2R)-1-(carboxymethylamino)-3-(1-methoxy-3-oxo-3-(pyridin-2-yl)propylthio)-1-oxopropan-2-ylamino)-5-oxopentanoic acid in presence of pH 7.4 at 37 degC by NMR based method; assay type: physicochemical; settings: gsh
# [6] = Glutathione reactivity assessed as formation of (2S)-2-amino-5-((2R)-1-(carboxymethylamino)-3-(1-methoxy-3-oxo-3-(pyridin-2-yl)propylthio)-1-oxopropan-2-ylamino)-5-oxopentanoic acid in presence of pH 7.4 at 25 degC by NMR based method; assay type: physicochemical; settings: gsh
# [7] = Electrophilicity towards N-alpha-acetyl lysine in 100 mM pH 7.4 phosphate buffer using 10 fold excess N-alpha-acetyl lysine at 25 degC by NMR spectrscopy; assay type: physicochemical
# In short: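 Model electrophile with tenfold excess Nα-acetyl lysine in 100 mM phosphate buffer, pH 7.4, at 25 °C. Set up as in the glutathione NMR kinetics (1.0 mM electrophile from DMSO-d6 stock, buffered D2O).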
# HeLa [8] = experiment: Inhibition of PI3K in human HeLa cells assessed as reduction in EGF-stimulated AKT phosphorylation at S473 at 100 nM preincubated for 10 mins followed by EGF stimulation measured after 5 mins by Western blot analysis; assay type: cell-based
# In short: (§3)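 HeLa cells serum-starved overnight, pretreated with compound for 10 min, then stimulated with EGF at 10 ng mL-1 for 5 min. Lysis in boiling SDS sample buffer, protein quantified, equal protein boiled 5 min and run on SDS-PAGE. Transfer to PVDF, Western blot for EGFR/pEGFR (Tyr1068), AKT/pAKT (Ser473, Thr308), ERK1/2/pERK1/2 (Thr202/Tyr204) and GAPDH, with ECL detection.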
# HeLa [9] = experiment: Inhibition of PI3K in human HeLa cells assessed as reduction in EGF-stimulated AKT phosphorylation at T308 at 100 nM preincubated for 10 mins followed by EGF stimulation measured after 5 mins by Western blot analysis; assay type: cell-based; in short: as §3
# [10] = target: Epidermal growth factor receptor (Homo sapiens) (UniProt P00533); experiment: Inhibition of EGFR in human HeLa cells assessed as reduction in EGF-stimulated ERK1/2 phosphorylation at T202/Y204 at 100 nM preincubated for 10 mins followed by EGF stimulation measured after 5 mins by Western blot analysis; assay type: cell-based; in short: as §3
# Chain of Epidermal growth factor receptor (Homo sapiens) (P00533 whole entry): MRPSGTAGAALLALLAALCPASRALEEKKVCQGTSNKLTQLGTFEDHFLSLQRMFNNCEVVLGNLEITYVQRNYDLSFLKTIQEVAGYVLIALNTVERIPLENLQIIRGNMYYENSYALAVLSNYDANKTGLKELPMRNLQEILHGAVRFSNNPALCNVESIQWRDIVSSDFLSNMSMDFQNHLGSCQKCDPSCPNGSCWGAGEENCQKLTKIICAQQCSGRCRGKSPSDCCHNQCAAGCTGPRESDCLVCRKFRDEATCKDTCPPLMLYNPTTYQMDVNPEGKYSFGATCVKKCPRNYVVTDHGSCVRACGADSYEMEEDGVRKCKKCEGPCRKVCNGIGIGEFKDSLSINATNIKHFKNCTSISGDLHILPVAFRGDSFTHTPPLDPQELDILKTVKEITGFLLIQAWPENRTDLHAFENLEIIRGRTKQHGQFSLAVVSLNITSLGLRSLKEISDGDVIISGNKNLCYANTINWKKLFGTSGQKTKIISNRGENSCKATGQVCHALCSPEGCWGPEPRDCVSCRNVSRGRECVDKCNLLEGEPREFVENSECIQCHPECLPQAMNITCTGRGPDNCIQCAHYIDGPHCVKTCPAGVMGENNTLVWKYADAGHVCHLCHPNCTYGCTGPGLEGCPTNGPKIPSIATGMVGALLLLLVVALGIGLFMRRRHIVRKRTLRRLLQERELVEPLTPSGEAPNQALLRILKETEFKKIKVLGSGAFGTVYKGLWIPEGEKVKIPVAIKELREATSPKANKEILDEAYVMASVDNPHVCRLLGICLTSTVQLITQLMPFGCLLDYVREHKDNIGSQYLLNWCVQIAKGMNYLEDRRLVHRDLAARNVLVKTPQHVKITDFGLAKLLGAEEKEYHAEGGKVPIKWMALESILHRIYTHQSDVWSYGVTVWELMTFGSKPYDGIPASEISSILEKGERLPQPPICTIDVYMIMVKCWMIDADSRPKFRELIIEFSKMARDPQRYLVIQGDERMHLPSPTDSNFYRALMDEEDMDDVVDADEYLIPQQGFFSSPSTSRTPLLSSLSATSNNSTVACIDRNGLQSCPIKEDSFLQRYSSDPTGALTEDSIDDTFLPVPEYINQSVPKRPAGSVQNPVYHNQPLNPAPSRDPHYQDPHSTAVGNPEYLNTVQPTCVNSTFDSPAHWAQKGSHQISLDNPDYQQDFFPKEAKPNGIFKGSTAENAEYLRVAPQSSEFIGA
# [11] = target: Epidermal growth factor receptor (Homo sapiens) (UniProt P00533); experiment: Inhibition of EGFR in human HeLa cells assessed as reduction in EGF-stimulated EGFR Y1068 phosphorylation at 100 nM preincubated for 10 mins followed by EGF stimulation measured after 5 mins by Western blot analysis; assay type: cell-based; in short: as §3
smiles,measurement,setting,value
CC(C)C(=O)Nc1cc(N)c2c3c(cc(C(=O)CCO)nc13)C=N2,inhibition,HeLa [1],inactive
same,inhibition,HeLa [2],inactive
CO/C=C/C(=O)c1ccccn1,t1/2,[3],60 min
same,t1/2,[4],1440 min
same,t1/2,[5],5.4 min
same,t1/2,[6],13 min
same,Activity,[7],Not Active
COC[C@H]1OC(=O)c2coc3c2[C@@]1(C)C1=C(C3=O)[C@@H]2CCC(=O)[C@@]2(C)C[C@H]1OC(C)=O,inhibition,HeLa [8],Active
same,inhibition,HeLa [9],Active
same,inhibition,[10],inactive
same,inhibition,[11],inactive
